Data taken from paper PMC2633595 (Analytical biochemistry, 2008).
“Also recorded” adds a separate entry of the source. Read-outs that look alike come from different tables or passages of the source.

Assays:
GST-Rab7 [1] = target: T1, GST-Rab7 (Canis lupus familiaris, UniProt P18067); assay type: binding, canine; conditions: for maximal binding Bmax: GST-Rab7, 1 mM MgCl2
Method in brief: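 Canine GST-Rab7 from E. coli, glutathione-purified, loaded at 1 µM onto glutathione beads (4°C, overnight, HPS buffer, 1 mM DTT). 10^4 beads incubated 2 h at 4°C with 0–2 µM BODIPY FL GTP, GDP or GTP-γ-NH in 1 mM EDTA or 1 mM MgCl2. Diluted ≥10-fold and read by flow cytometry. Fluorescein calibration beads gave BODIPY/bead. Bmax and Kd from hyperbolic fit.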

GST-Rab7 [2] = target: T1, GST-Rab7; assay type: binding, canine; conditions: competition with 100 nM BODIPY FL GTP, 1 mM EDTA buffer
Method in brief: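 Canine Rab7 GST fusion expressed in BL21(DE3) E. coli and glutathione-affinity purified. 1 µM protein loaded overnight at 4°C onto glutathione Superdex beads in HPS buffer (HEPES pH 7.5, KCl, NaCl, dodecyl maltoside) with 1 mM DTT, then washed. 10^4 beads incubated 2 h at 4°C with 100 nM BODIPY FL GTP plus unlabeled GDP or GTP-γ-S. Read by flow cytometry; fitted EC50 converted to Ki.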

GST-Rab7 [3] = target: T1, GST-Rab7; experiment: Kinetic assays; assay type: binding, canine; conditions: for koff: GST-Rab7, 1 mM EDTA buffer
GST-RhoA = GST-RhoA (Homo sapiens, UniProt P61586); assay type: binding; conditions: for maximal binding Bmax: 1 mM MgCl2; for Bmax / Kd: 1 mM MgCl2 buffer
Method in brief: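 GST-RhoA purified from E. coli. Loaded at 1 µM overnight at 4°C onto glutathione beads in HPS buffer with 1 mM DTT and 1 mM MgCl2, then washed twice. 10^4 beads incubated 2 h at 4°C with 0–2 µM BODIPY FL GTP or GTP-γ-NH in 1 mM MgCl2. Diluted ≥10-fold and read by flow cytometry. Signal calibrated to BODIPY/bead with fluorescein beads. Bmax and Kd from hyperbolic fit.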

Rab7 = conditions: nucleotide free system ref 11; cited from earlier work
[4] = GST-Rab7, 1 mM EDTA buffer, 2 h at 4°C

T1 sequence (P18067 whole entry): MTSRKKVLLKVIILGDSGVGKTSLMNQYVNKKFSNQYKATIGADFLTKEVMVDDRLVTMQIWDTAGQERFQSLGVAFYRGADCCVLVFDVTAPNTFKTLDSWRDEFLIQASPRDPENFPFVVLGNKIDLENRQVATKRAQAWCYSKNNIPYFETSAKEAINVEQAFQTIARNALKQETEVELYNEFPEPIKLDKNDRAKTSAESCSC
Chain of GST-RhoA (P61586 whole entry): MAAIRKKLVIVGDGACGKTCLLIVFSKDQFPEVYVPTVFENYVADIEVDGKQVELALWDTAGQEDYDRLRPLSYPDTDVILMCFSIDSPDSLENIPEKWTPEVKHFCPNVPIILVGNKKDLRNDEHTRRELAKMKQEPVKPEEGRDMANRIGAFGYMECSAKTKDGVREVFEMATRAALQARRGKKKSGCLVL

| Molecule | higher affinity of Rab7 for GDP relative to GTP (GST-Rab7 [1]; GST-Rab7) [fold] | Bmax (GST-Rab7 [1]; GST-Rab7, 1 mM EDTA buffer) | Kd (GST-Rab7 [1]; [4]) [nM] | koff (GST-Rab7 [3]) | maximal binding Bmax (GST-Rab7 [1]) | Bmax (GST-Rab7 [1]; GST-Rab7, 1 mM MgCl2 buffer) | Kd (GST-Rab7 [1]; GST-Rab7, 1 mM MgCl2 buffer) [nM] | maximal binding Bmax (GST-RhoA) | Bmax (GST-RhoA) | Kd (GST-RhoA) [nM] | Ki (GST-Rab7 [2]) [nM] | other results |
| --- | --- | --- | --- | --- | --- | --- | --- | --- | --- | --- | --- | --- |
| Nc1nc2c(ncn2[C@@H]2O[C@H](COP(=O)(O)OP(=O)(O)O)[C@@H](O)[C@H]2O)c(=O)[nH]1 [GDP] | 3 |  |  |  |  |  |  |  |  |  | 13 ± 5 | slower dissociation rate of GDP (GST-Rab7 [3]; GST-Rab7, relative to GTP): 3 fold |
| Nc1nc2c(ncn2[C@@H]2O[C@H](COP(=O)(O)OP(=O)(O)OP(O)(O)=S)[C@@H](O)[C@H]2O)c(=O)[nH]1 [GTP-γ-S] |  |  |  |  |  |  |  |  |  |  | 40 ± 10 |  |
| BODIPY FL GTP 2’-(or-3’)-O-(N-(2-aminoethyl)urethane |  | 1600 ± 400 10^3 BODIPY/bead | 150 ± 62 | 7.0 ±3.0 × 10^−3 sec^−1 | 650 × 10^3 fluorophores/bead | 650 ± 10 10^3 BODIPY/bead | 20 ± 5 | 700 × 10^3 fluorophores/bead | 700 ± 20 10^3 BODIPY/bead | 80 ± 10 |  | decrease in affinity in the absence of Mg^2+ (GST-Rab7 [1]; GST-Rab7): 8 fold; maximal binding (GST-Rab7 [1]; GST-Rab7, 1 mM EDTA): 1600 × 10^3 fluorophores/bead; faster dissociation of GTP compared to GDP (GST-Rab7 [3]; GST-Rab7): 3 fold; t1/2 (observed on-rate half-time) (GST-Rab7 [3]; GST-Rab7, 1 mM EDTA, 50-500 nM BODIPY FL GTP): 11.1 ± 0.6 min; dissociation rate faster in the absence of Mg^2+ relative to Mg^2+ present (GST-Rab7 [3]; GST-Rab7, competed by excess unlabeled nucleotide): 7 times; koff Mg^2+ (GST-Rab7 [3]; GST-Rab7, with Mg^2+): 0.0013 s⁻¹ |
| methylanthraniloyl (mant) GTP |  |  |  |  |  |  |  |  |  |  |  | Kd (Rab7): 6 nM |

Continued, in another order:

| higher affinity of Rab7 for GDP relative to GTP (GST-Rab7 [1]; GST-Rab7) [fold] | Bmax (GST-Rab7 [1]; GST-Rab7, 1 mM EDTA buffer) | Kd (GST-Rab7 [1]; [4]) [nM] | koff (GST-Rab7 [3]) | maximal binding Bmax (GST-Rab7 [1]) | Bmax (GST-Rab7 [1]; GST-Rab7, 1 mM MgCl2 buffer) | Kd (GST-Rab7 [1]; GST-Rab7, 1 mM MgCl2 buffer) [nM] | maximal binding Bmax (GST-RhoA) | Bmax (GST-RhoA) | Kd (GST-RhoA) [nM] | Molecule | Ki (GST-Rab7 [2]) [nM] | other results |
| --- | --- | --- | --- | --- | --- | --- | --- | --- | --- | --- | --- | --- |
| 3 | 2000 ± 400 10^3 BODIPY/bead | 54 ± 15 | 2.3 ± 1.5 × 10^−3 sec^−1 |  |  |  |  |  |  | BODIPY FL GDP 2′-(or-3′)-O-(N-(2-aminoethyl)urethane) |  |  |
|  |  |  |  | 60 × 10^3 fluorophores/bead | 60 ± 5 10^3 BODIPY/bead | 70 ± 20 | 710 × 10^3 fluorophores/bead | 710 ± 15 10^3 BODIPY/bead | 95 ± 10 | BODIPY FL GTP-γ-NH amide |  | binding to GST-Rab7 (in words) (GST-Rab7 [1]; GST-Rab7): unique inability; also recorded: marked inability to bind; lower binding affinity relative to BODIPY FL GTP (GST-Rab7 [1]; GST-Rab7, with Mg^2+): 90% |
